From ChEMBL document CHEMBL1250451, “Mechanistic insights into a Ca2+-dependent family of alpha-mannosidases in a human gut symbiont” (Nat Chem Biol, 2010) come the findings set out here.

In general, Km refers to the concentration of substrate that gives half-maximal velocity. Usually kcat stands for the number of substrate molecules converted per active site and unit of time at saturation. What is called kcat/Km is the second-order rate constant that governs catalysis at low substrate concentration.

Type in all cases: protein assay
Substrate in data set [1]: OC[C@H]1O[C@H](O[C@H]2[C@@H](O)[C@H](O)[C@@H](CO)O[C@@H]2O)[C@@H](O)[C@@H](O)[C@@H]1O
Description: Activity of Bacteroides thetaiotaomicron GH92 alpha-mannosidase GH92 alpha-mannosidase 4092 assessed as mannose release after 16 hrs by HPLC. Summed up:
(§1)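 Yeast mannan or ovalbumin (mostly high-mannose N-glycans) at 1 mg ml−1 was incubated with recombinant IMAC-purified enzyme from E. coli. The methods give enzyme at 2 μM and the table footnote gives 1 μM. Buffer was 100 mM sodium HEPES pH 7.0 with 1 mg ml−1 BSA and 2 mM CaCl2. Aliquots were taken at 1 and 16 h and boiled 10 min. Mannose was measured by HPLC and scored by signal: >500 nC +++, 200–500 ++, <200 +.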

Substrate in data set [2]: O=[N+]([O-])c1ccc(O[C@H]2O[C@H](CO)[C@@H](O)[C@H](O)[C@@H]2O)cc1
Nature of the data set: (§2) Ratio of Kcat to Km for Bacteroides thetaiotaomicron GH92 alpha-mannosidase GH92 alpha-mannosidase 4092 assessed as mannose release after 16 hrs by HPLC.

Substrate in data set [3]: OC[C@H]1O[C@H](O[C@H]2[C@@H](O)[C@H](O)[C@@H](CO)O[C@@H]2O)[C@@H](O)[C@@H](O)[C@@H]1O
The data set is described as §2.

Substrate in data set [4]: O=[N+]([O-])c1ccc(O[C@H]2O[C@H](CO)[C@@H](O)[C@H](O)[C@@H]2O)cc1
Description: (§3) Activity of Bacteroides thetaiotaomicron GH92 alpha-mannosidase GH92 alpha-mannosidase 2199 assessed as mannose release after 16 hrs by HPLC.

Substrate in data set [5]: OC[C@H]1O[C@H](O[C@H]2[C@@H](O)[C@H](O)[C@@H](CO)O[C@@H]2O)[C@@H](O)[C@@H](O)[C@@H]1O
The description is as §3.

Substrate in data set [6]: O=[N+]([O-])c1ccc(O[C@H]2O[C@H](CO)[C@@H](O)[C@H](O)[C@@H]2O)cc1
Description: (§4) Ratio of Kcat to Km for Bacteroides thetaiotaomicron GH92 alpha-mannosidase GH92 alpha-mannosidase 2199 assessed as mannose release after 16 hrs by HPLC.

Substrate in data set [7]: OC[C@H]1O[C@H](O[C@H]2[C@@H](O)[C@H](O)[C@@H](CO)O[C@@H]2O)[C@@H](O)[C@@H](O)[C@@H]1O
The data set is described as §4.

Substrate in data set [8]: OC[C@H]1O[C@H](O[C@H]2[C@H](O)[C@H](O)[C@@H](O)O[C@@H]2CO)[C@@H](O)[C@@H](O)[C@@H]1O
Nature of the data set: (§5) Activity of Bacteroides thetaiotaomicron GH92 alpha-mannosidase GH92 alpha-mannosidase 4093 assessed as mannose release after 16 hrs by HPLC. Summed up: as §1

Substrate in data set [9]: O=[N+]([O-])c1ccc(O[C@H]2O[C@H](CO)[C@@H](O)[C@H](O)[C@@H]2O)cc1
The data set is described as §5. Summed up: as §1

Substrate in data set [10]: OC[C@H]1O[C@H](O[C@H]2[C@H](O)[C@H](O)[C@@H](O)O[C@@H]2CO)[C@@H](O)[C@@H](O)[C@@H]1O
Description: (§6) Ratio of Kcat to Km for Bacteroides thetaiotaomicron GH92 alpha-mannosidase GH92 alpha-mannosidase 4093 assessed as mannose release after 16 hrs by HPLC.

Substrate in data set [11]: O=[N+]([O-])c1ccc(O[C@H]2O[C@H](CO)[C@@H](O)[C@H](O)[C@@H]2O)cc1
The description is as §6.

B1: Alpha-1,2-mannosidase (BT_4092) (Bacteroides thetaiotaomicron), Q8A0C9 (protein)
chain: MKKLVYLIIFFLYSTVMNAQLKDLVQYVNTLQGTDSNFGLSYGNTYPTTGMPYGMHMWSAQTGKNGDGFKYMYAVDKIRAFSQSHQCSPWVSDYAVYSFMPMVGELVVNQDARATKFSHDNEIAKPHYYKVTFDNGITTEMAPTTRGVHLRFSYPTTGDAYLVLDGYTDMSEIKIDPAKRQISGWVNNQRFVNDSKSFRNYFVVQFDKPFEDYGVWENQKDEVFPQKLDGAGKGYGAFIKFKKGSKVQAKAASSYISAEQALITLNKELGKDKNLEVTKARGQKTWNEVLNRIVVEGCTDEQMKTFYSCLFRANLFSRKFYERKENGEPYYYSPYNGKIYDGYMYTDNGFWDTFRSQFPLTNILHPTMQGRYMNALLAAQEQCGWLPSWSSPGETGGMLGNHSISLLADAWAKGIRDFDPEKALKAYAHEAMNKGPWGGANGRGFWKEYFQLGYVPYPESMGSSAQTMEYAYDDFCGYQLAKMVGNKHYQEVFARQMYNYKNVFDKSIGFMRGKGVDGKWQEPFDPLEWGGPFCEGNAWHYTWSVFHDVQGLIDLFGSDEKFTTKIDSVFTIPNIIKPGTYGGVIHEMKEMELANMGQYAHGNQPIQHMPYLYCYAGQPWKTQYWVRQIVERLYNSTEKGYPGDEDQGGMSSWYILSSLGIYAVCPGTDEYVIGSPLFKKATITMENGNKFVIEAPENSKENLYIQSATLNGRLLDKNYIHYDDIAEGGVLKFEMGSQPNKERCTSKYAAPFSLSKE
Consider B1, for which, in [1], the Michaelis constant (Km) is 2 mM and the turnover number (kcat) was 1.83 s⁻¹. The catalytic efficiency (kcat/Km) in data set [2] was determined as 1.12 M⁻¹ s⁻¹. In addition, the specificity constant (kcat/Km) in data set [3] was 900 M⁻¹ s⁻¹.

B2: Alpha-1,2-mannosidase (BT_2199) (Bacteroides thetaiotaomicron), Q8A5N9 (protein)
chain: MVTRLFFLSICFPFLLTSCQQSKKTVEFVDYVNPLMGTESTFAFSHGNTYPAVAVPWGMNFWSPQTGENGSGWMYTYTDSLMRGFRQTHQPSPWINDYGTFSIMPLAGELKMSHKERLVPFSHQQEKATPYNYSVTFNNGLQTSLSATSRGAVFEVSFPEKEDQYVVVDAYNGGSSITIEPEKRLVKGATRYNNGGVPDNFANYFMMEFSHPVIEYGTYNGDTLLHHQTDVAADYTCAYLKFDVPAGEKLTIRTASSFISPEQAAINFNREVADADVQLISGKAREQWNNYLGRVEAEGGTDEQLRTFYSCLYRTLLFPREFYEFDSQGNPVYYSPYDGNVHDGYMYTDNGFWDTFRAVHPLFTLLYPEVSERVTQSIINAYNESGFMPEWASPGHRGCMIGNNSVSLLVDAWMKGIQTVDAEKALEAMIHQTQARHAEIASVGRDGFEYYDKLGYVPYPEVPEATAKTLEYAYADWCIARFAESLGKQDIADQYYQKAPNYRNLYYPEHGFMWTKDAKGNWRDRFDATEWGGPFTEGSSWHWTWSVFHDPEGLSELMGGHEPMIARLDSMFVAPNTYNYGTYGFVIHEIAEMVALNMGQYAHGNQPVQHAIYLYDYIGQPWKTQYHLRNVMDKLYNSGSKGYCGDEDNGQTSAWYVFSAMGFYPVCPGMPEYAIGSPLFKKVTLHLPEGKNFVVSAADNAADRPYIRKALLNGQEFTRNYLTHDELKQGGELNLSMDSVPNQQRGTQPADFPYSYSK
For B2, the Michaelis-Menten constant (Km) in data set [4] stood at 7.5 mM. For the same protein, the kcat in data set [4] turned out to be 0.105 s⁻¹; in data set [5], 40 s⁻¹. For the same protein, the results for the specificity constant (kcat/Km) in data set [6] and in [7] were 14 M⁻¹ s⁻¹ and 60000 M⁻¹ s⁻¹, respectively.

B3: Alpha-1,2-mannosidase family protein (BT_4093) (Bacteroides thetaiotaomicron), Q8A0C8 (protein)
chain: MKHKFLFILLFSLVLEGMVTTQAVAGDYVHQVNTLIGTKGTGLTSGYLYPGATYPYGMVQFTPSYFSKRSGFVINQLSGGGCEHMGNFPTFPVKGKLKMSPDNILNYRINVSEEKGHAGYYEAMVQEDIKAKLTVTERTGMASYEYPADQQYGTIIIGGGISATPIEQAAIVITAPNKCEGYAEGGNFCGLRTPYKVYFVAEFDTDAFETGTWKREELMPNTTFAEGEYSGVYFTFDVNKKKNIQYKIGVSYVSVENARENLKAENAEWDFQKIQNQAEAKWNHYLGMIEVEGTNPDRTTQFYTHLYRSFIHPNVCSDVNGEYMGADFRVHKSRSKHYTSFSNWDTYRTQIQLLSMLDPEVASDIVISHQLFAEQSGGSFPRWVMANIETGVMQGDPTPILIANAYAFGARNYDPKPIFKIMRKGAEEPGSKSQDVETRPGLKQYLDKGYYNASIQLEYTSADFAIGQFALHAVGDEFASWRYFHFARSWKNLYNSDTGWLQSRNPDGSWKSLGEDFRESTYKNYFWMVPYDIAGLVEIIGGKEKAEKRLDEFFTRLDAGYNDAWFASGNEPSFHIPWIYNWIGRPYKTQEIINRVLNEQYSSKIDGLPGNDDLGTMGAWYVFACIGLYPEIPGVGGFTVNTPIFSSVKVHLKKGDIVIKGGSEKDIYIKSMKLNGKSYESTWIDWDQLNSGATIEYRTSGKPDMKWGAKVVPPSFP
Regarding B3, the figures for the Michaelis-Menten constant (Km) in data set [8] and in [9] were 35 mM and 1.3 mM, respectively. Besides, the turnover number (kcat) in data set [8] amounted to 1.33 s⁻¹; in [9], 0.0112 s⁻¹. The kcat/Km in data set [10] was determined as 38.3 M⁻¹ s⁻¹; in data set [11] it was 9.08 M⁻¹ s⁻¹.
